Laboratory results published in ChEMBL document CHEMBL1129967, “3'-Chloro-3 alpha-(diphenylmethoxy)tropane but not 4'-chloro-3 alpha-(diphenylmethoxy)tropane produces a cocaine-like behavioral profile” (J Med Chem, 1997).

Assays:
[1] = target: T1, Sodium-dependent dopamine transporter (Rattus norvegicus, UniProt P23977); assay: Displacement of [3H]WIN-35428 binding to the dopamine transporter (DAT) in Rat Caudate Putamen
[2] = target: Sodium-dependent dopamine transporter (Rattus norvegicus) (UniProt P23977); assay: Selectivity ratio for [3H]-DA uptake inhibition to DAT binding; format: functional
[3] = target: Norepinephrine transporter (Rattus norvegicus) (UniProt Q9WTR4); assay: Percent inhibition at 10 uM for displacement of [3H]- desmethylimipramine binding at the norepinephrine transporter (NET) in rat cortex.
In short: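 Run by a contract screening service under a published method: [3H]desmethylimipramine at 3.0 nM final concentration.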

[4] = target: Sodium-dependent serotonin transporter (Rattus norvegicus) (UniProt P31652); assay: Percent inhibition at 10 uM for displacement of [3H]- citalopram binding at the serotonin transporter (5HTT).
In short: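 Run by a contract screening service under a published method: [3H]citalopram at 0.7 nM final concentration.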

[5] = target: T1, Sodium-dependent dopamine transporter; assay: [3H]-Dopamine uptake inhibition in rat caudate putamen; format: functional, tissue-based
In short: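 Rat caudate putamen chopped into 225 μm slices, in oxygenated Krebs-HEPES at 37 °C. Filtered, tracer extracted with methanol/HCl and counted; filter blank subtracted. IC50 from the linear portion of the concentration–response curve by linear regression.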

[6] = target: T2, Muscarinic acetylcholine receptor M1 (Rattus norvegicus, UniProt P08482); assay: Displacement of [3H]pirenzepine binding at Muscarinic acetylcholine receptor M1 in rat brain P2 membranes.; format: cell membranes, Membrane
T2 sequence (P08482 whole entry): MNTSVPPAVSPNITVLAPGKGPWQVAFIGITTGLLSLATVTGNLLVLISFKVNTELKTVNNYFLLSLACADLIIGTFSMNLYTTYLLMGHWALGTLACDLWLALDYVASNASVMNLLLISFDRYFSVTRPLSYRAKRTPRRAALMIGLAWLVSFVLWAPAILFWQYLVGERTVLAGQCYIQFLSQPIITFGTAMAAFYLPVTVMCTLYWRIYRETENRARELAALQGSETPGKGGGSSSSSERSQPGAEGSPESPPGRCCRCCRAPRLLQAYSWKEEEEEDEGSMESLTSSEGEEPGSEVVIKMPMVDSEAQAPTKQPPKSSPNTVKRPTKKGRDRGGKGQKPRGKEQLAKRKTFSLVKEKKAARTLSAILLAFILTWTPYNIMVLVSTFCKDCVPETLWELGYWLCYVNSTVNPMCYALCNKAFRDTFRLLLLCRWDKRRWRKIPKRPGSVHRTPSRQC
In short: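 Rat brain P2 membranes (0.3 mg protein) in 50 mM Tris-HCl pH 7.4 with 5 mM MgCl2 and 5 nM [3H]pirenzepine. Nine competitor concentrations (0.03–300 nM), 60 min at 37 °C, filtered. Nonspecific binding defined with 10 μM QNB.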

Norepinephrine transporter (Rattus norvegicus), sequence (Q9WTR4 as listed by the source): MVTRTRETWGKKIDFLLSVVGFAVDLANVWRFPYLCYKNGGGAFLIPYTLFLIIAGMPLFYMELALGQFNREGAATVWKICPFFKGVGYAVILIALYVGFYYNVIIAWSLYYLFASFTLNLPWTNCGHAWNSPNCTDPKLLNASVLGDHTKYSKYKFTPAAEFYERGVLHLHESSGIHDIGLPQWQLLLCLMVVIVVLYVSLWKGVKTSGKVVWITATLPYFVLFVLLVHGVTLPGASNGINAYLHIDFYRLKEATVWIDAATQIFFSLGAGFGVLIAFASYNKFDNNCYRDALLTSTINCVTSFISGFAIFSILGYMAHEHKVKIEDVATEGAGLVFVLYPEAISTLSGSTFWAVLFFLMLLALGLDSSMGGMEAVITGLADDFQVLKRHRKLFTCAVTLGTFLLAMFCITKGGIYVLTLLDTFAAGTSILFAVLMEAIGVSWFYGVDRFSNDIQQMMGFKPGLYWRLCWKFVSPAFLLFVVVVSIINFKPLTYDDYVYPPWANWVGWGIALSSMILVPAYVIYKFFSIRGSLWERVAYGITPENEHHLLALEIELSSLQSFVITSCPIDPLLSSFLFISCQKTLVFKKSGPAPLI
T1 sequence (P23977 whole entry): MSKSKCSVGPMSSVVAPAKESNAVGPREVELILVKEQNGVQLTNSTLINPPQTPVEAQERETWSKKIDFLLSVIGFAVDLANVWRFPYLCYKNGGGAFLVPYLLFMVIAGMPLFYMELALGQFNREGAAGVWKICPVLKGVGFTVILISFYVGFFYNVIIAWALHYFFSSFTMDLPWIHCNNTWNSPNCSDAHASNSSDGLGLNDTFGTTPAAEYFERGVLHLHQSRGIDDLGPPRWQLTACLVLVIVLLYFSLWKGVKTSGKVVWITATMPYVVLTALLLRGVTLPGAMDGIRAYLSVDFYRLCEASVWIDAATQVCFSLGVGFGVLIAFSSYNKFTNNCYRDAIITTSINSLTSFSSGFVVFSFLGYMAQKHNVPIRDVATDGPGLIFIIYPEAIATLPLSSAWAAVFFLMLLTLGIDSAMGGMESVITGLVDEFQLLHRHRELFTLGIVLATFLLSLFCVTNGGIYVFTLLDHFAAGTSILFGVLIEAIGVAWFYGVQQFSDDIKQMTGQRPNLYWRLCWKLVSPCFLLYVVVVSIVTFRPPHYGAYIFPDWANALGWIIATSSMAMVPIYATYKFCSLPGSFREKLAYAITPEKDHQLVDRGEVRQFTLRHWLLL
Sodium-dependent dopamine transporter (Rattus norvegicus), sequence (P23977 whole entry): as above
Sodium-dependent serotonin transporter (Rattus norvegicus), sequence (P31652 whole entry): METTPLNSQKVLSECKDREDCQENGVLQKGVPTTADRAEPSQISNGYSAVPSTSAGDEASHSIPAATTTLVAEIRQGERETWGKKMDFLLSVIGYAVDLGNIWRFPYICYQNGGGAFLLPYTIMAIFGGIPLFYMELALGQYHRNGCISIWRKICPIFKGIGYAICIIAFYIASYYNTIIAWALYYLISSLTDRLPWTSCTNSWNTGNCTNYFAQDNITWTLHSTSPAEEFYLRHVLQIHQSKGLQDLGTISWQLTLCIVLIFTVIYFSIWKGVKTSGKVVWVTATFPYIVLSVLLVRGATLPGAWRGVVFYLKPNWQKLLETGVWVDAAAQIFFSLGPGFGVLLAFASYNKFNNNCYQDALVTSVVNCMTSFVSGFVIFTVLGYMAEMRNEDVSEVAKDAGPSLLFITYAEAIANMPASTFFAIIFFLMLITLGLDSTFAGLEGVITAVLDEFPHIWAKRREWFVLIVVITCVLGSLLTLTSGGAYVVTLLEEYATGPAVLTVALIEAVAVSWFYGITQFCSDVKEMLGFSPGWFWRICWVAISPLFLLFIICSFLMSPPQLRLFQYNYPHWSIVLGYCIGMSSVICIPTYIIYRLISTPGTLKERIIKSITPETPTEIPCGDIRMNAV

| Structure (SMILES) | Ki [1] | Selectivity ratio [2] | I [3] | I [4] | IC50 [5] | Ki [6] |
| --- | --- | --- | --- | --- | --- | --- |
| CN1[C@@H]2CC[C@H]1C[C@@H](OC(c1ccccc1)c1cccc(Cl)c1)C2 (some centres not stated) | 21.6 nM | 10.6 | 74.7% | 24.5% | 228 nM | 0.98 nM |
| CN1C2CCC1CC(OC(c1ccccc1)c1ccc(Cl)cc1)C2 (configuration not stated) | – | 3.8 | 32% | 34% | – | 1.48 nM |
| CN1[C@@H]2CC[C@H]1C[C@@H](OC(c1cccc(F)c1)c1cccc(F)c1)C2 | 47.4 nM | 8.6 | 75.6% | 72.6% | 407 nM | 0.85 nM |
| CN1[C@@H]2CC[C@H]1C[C@@H](OC(c1ccccc1)c1ccccc1F)C2 (some centres not stated) | 50 nM | 2.8 | 17.8% | 22.3% | 140 nM | 0.43 nM |
| CN1[C@@H]2CC[C@H]1C[C@@H](OC(c1ccccc1)c1ccccc1N)C2 (some centres not stated) [AMINOBENZTROPINE] | 1840 nM | 0.2 | 14% | 16% | 373 nM | 1.12 nM |
| CN1[C@@H]2CC[C@H]1C[C@@H](OC(c1ccccc1)c1cccc(F)c1)C2 (some centres not stated) | 68.5 nM | 3.7 | 82.4% | 42.2% | 250 nM | 0.6 nM |
| CN1[C@@H]2CC[C@H]1C[C@@H](OC(c1ccccc1)c1cccc(C(F)(F)F)c1)C2 (some centres not stated) | 187 nM | 2.4 | 78.5% | 59.8% | 457 nM | 2.52 nM |
| CN1[C@@H]2CC[C@H]1C[C@@H](OC(c1ccccc1)c1ccccc1Cl)C2 (some centres not stated) | 228 nM | 4.4 | 76.1% | 55.4% | 997 nM | 0.41 nM |
| Cc1ccccc1C(O[C@H]1C[C@H]2CC[C@@H](C1)N2C)c1ccccc1 (some centres not stated) | 309 nM | 3.9 | 66.5% | 35.7% | 1200 nM | 0.5 nM |
